Series [1] in a line: Cytotoxicity against human HL60 cells assessed as growth inhibition after 48 hrs by MTT assay. The format is functional, cell-based. The settings on record: HL-60, 48 h. In a few lines:
(§1)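 Leukemia cells in RPMI 1640 and MCF-7 in DMEM, both with 10% heat-inactivated FBS. HUVECs were grown per the supplier's protocol at passages 3–8. Cultures were kept at 37 °C in humidified 5% CO₂ and seeded at 8 × 10³ cells/well. After 24 h, compounds from fresh DMSO stocks were added over 10^-7 to 10^-3 M. Absorbance was read at 560 nm against untreated cells. IC50 came from concentration–response curves, as mean ± SD of at least three experiments.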

Series [2] is described as follows: Cytotoxicity against human NALM6 cells assessed as growth inhibition after 48 hrs by MTT assay. Type of series: functional, cell-based. The following applies: NALM-6, 48 h. In a few lines: as §1
The subject of the next series is MCF7. Kind of series: Cytotoxicity against human MCF7 cells assessed as growth inhibition after 48 hrs by MTT assay. Type of series: functional, cell-based. The settings on record: MCF7, 48 h. In a few lines:
as §1
For orientation: Tetrazolium dyes change colour on reduction, which living cells bring about.

A further series has as its system HUVEC. Kind of series: Cytotoxicity against HUVEC assessed as growth inhibition after 48 hrs by MTT assay. The following applies: Homo sapiens. Type of series: cell-based. In short, it runs like this: as §1
Series [3] in a line: Therapeutic index, ratio of IC50 for HUVEC to IC50 for human NALM6 cells. Type of series: cell-based, NALM-6. The following applies: HUVEC and NALM6 cells, read-out: Ratio IC50.
Series [4] in a line: Therapeutic index, ratio of IC50 for HUVEC to IC50 for human HL60 cells. Type of series: cell-based, HL-60. The settings on record: HUVEC and HL60 cells, read-out: Ratio IC50.

The text below walks through data of ChEMBL document CHEMBL3407476, “Design, synthesis and cytotoxic evaluation of 4-methylidenepyrazolidin-3-ones” (Eur J Med Chem, 2015).

By IC50 is commonly meant the midpoint of a concentration-inhibition curve. Take `C=C1C(=O)N(c2ccccc2)N(C)C1CCCC` (stereo not given): the IC50 turned out to be 460 µM in series [1], 432 µM in series [2] and 235 µM in the series on MCF7.

In the case of `C=C1C(=O)N(c2ccccc2)N(C)C1c1ccccc1` (stereo not given), the IC50 in series [1] was 40.9 µM; in series [2] it was 24.4 µM; in the series with MCF7, 84.4 µM.

In the case of `C=C1CN(C)N(c2ccc(Br)cc2)C1=O`, the values for the IC50 (in series [1]; in series [2]; with MCF7) were 51.8 µM, 62 µM and 43.8 µM, respectively.

Regarding `C=C1CN(C)N(c2ccccc2)C1=O`, the IC50 turned out to be 45.7 µM in series [1], 56 µM in series [2] and 56 µM in the series on MCF7.

`C=C1C(=O)N(c2ccccc2)N(C)C1CCCCCCCCC` (stereo not given): the IC50 in series [1] came out at 49.9 µM; in series [2], 57.5 µM; with MCF7 it was 91.1 µM.

`C=C1C(=O)N(c2ccccc2)N(c2ccccc2)C1C` (stereo not given): the IC50 in series [1] stood at 5.85 µM; in series [2], 6.98 µM; with MCF7, 12.5 µM; in the series on HUVEC, 29.9 µM. In addition, the selectivity ratio in series [3] worked out at 4; in series [4] it was 5.

Take `C=C1CN(C)N(c2ccc(C)cc2)C1=O`: the IC50 in series [1] stood at 65.7 µM; in series [2] it was 90.1 µM; in the series with MCF7 it was 59.1 µM.

In the case of `C=C1C(=O)N(c2ccccc2)N(C)C1CC` (stereo not given), the IC50 is 750 µM in series [1], 576 µM in series [2] and 185 µM in the series with MCF7.

Consider `C=C1C(=O)NC(C)C1c1ccc(Br)cc1` (stereo not given), for which the IC50 in series [1] worked out at 515 µM; in series [2], 439 µM.

As to `C=C1C(=O)N(c2ccccc2)N(c2ccccc2)C1c1ccccc1` (stereo not given), the IC50 in series [1] stood at 1.61 µM; in series [2], 3.82 µM; with MCF7, 4.5 µM; in the series on HUVEC, 4.46 µM.

With `C=C1C(=O)N(c2ccccc2)N(c2ccccc2)C1CCCC` (stereo not given), the IC50 in series [1] was 8.92 µM; in series [2] it was 29.1 µM; with MCF7, 25.2 µM; with HUVEC it was 27 µM.

Take `C=CC1C(=C)C(=O)N(c2ccccc2)N1c1ccccc1` (stereo not given): the IC50 in series [1] is 1.32 µM; in series [2] it was 0.74 µM; in the series with MCF7, 5.1 µM; in the series with HUVEC, 2.73 µM. Moreover, in series [3], the selectivity ratio was found to be 4.

`C=C1C(=O)N(c2ccccc2)N(C)C1c1ccc(OC)cc1` (stereo not given): the IC50 in series [1] is 37.3 µM; in series [2] it was 49.3 µM; in the series with MCF7 it was 75 µM.

For `C=C1C(=O)N(c2ccccc2)N(c2ccccc2)C1CC` (stereo not given), the IC50 in series [1] came out at 8.89 µM; in series [2], 14.9 µM; in the series with MCF7, 20 µM; with HUVEC, 23.9 µM.

Regarding `C=C1CN(C)N(c2ccc(Cl)cc2)C1=O`, the IC50 came out at 38.1 µM in series [1], 51.9 µM in series [2] and 45.2 µM in the series on MCF7.

`C=C1C(=O)N(c2ccccc2)N(C)C1C` (stereo not given): the IC50 turned out to be 531 µM in series [1], 412 µM in series [2] and 153 µM with MCF7.
